Mdm2-MdmX inh – human Mdm2/MdmX binding inhibition; AID 485346; SaOS-2 split-luciferase Mdm2/MdmX complementation, luminescence; 3% of 330,000 active; inhibition, % at 8 µM; O15151+Q00987;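 active = inhibition of at least 50% at 8 µM in the primary screen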
Target sequence (O15151 whole entry, looked up): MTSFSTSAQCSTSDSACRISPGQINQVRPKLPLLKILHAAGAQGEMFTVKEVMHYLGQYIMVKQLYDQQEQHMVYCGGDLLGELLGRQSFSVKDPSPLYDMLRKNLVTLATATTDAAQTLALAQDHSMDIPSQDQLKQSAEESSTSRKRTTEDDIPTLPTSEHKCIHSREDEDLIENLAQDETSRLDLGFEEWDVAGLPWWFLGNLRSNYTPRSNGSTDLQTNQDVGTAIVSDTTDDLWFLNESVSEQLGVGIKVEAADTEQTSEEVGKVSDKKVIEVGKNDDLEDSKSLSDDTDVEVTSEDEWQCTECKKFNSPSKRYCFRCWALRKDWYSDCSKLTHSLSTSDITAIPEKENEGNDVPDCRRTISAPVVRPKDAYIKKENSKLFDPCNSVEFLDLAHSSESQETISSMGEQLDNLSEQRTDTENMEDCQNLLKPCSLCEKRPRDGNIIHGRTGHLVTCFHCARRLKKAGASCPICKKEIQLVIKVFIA
Target sequence (Q00987 whole entry, looked up): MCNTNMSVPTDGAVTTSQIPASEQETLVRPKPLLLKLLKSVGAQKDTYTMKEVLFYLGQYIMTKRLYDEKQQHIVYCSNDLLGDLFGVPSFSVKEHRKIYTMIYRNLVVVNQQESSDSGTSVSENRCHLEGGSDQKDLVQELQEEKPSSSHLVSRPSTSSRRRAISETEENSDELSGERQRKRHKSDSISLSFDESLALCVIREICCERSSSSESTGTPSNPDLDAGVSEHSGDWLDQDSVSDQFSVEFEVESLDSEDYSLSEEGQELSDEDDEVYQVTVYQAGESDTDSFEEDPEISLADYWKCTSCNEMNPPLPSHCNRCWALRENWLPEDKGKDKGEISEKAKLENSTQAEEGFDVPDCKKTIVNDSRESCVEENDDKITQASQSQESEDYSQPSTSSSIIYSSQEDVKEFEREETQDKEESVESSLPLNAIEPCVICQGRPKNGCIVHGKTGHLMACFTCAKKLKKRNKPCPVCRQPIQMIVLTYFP
SKKanGAS inh – inhibitors of SKKanGAS S. pyogenes growth in kanamycin (SK-promoter or general growth effect); 1.3% of 300,000 active; BacTiter-Glo, 6 h; inhibition, % at 7.5 µM; AID 1662;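 active = mean replicate score, as percent of positive control median, at least 50; inconclusive = mean below 50 but one replicate at or above 50; inactive = mean and every replicate below 50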;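 note: strain carries kanamycin resistance gene driven by streptokinase promoter and grows in 40 µg/ml kanamycin; loss of luminescence reflects streptokinase promoter inhibition or plain growth inhibition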
Calb FLC – C. albicans growth modulation with fluconazole | C. albicans CaCi-2 (fluconazole-resistant clinical isolate) + fluconazole, Alamar Blue growth, 48 h | growth inhibition, % (test concentration not listed) | 0.57% of 300,000 active | AID 1979;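 active = growth inhibition above about 58% in most replicates, limit read from the data, passing the limit was not always enough; inconclusive = exactly half the replicates above a set limit; inactive = most replicates below a set limit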;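 note: all wells also contain fluconazole at 8 µg/ml as a sub-toxic cotreatment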
CSC inhib – blocks cancer stem cells | cancer stem cell-like cells viability, luminescence | inhibition, % at 7.5 µM | 1.1% of 300,000 active | AID 2717; in the data active = inhibition above about 75%; inconclusive = no clear call, values can overlap the other calls; tested in HMLE shEcad cells
T cruzi repl – blocks replication of Trypanosoma cruzi; T. cruzi beta-gal in NIH3T3, luminescence, 90 h; inhibition, % (no concentration beside the values); 1.4% of 300,000 active; AID 1885;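 active = mean inhibition across valid replicates above about 55%, limit read from the data; inconclusive = mean below that limit but half or more replicates reach it; inactive = mean below it, under half of replicates reach it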;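 note: signal also drops with host cell toxicity which is not excluded here; higher percent means less beta-gal luminescence so fewer parasites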
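Material: NIH/3T3 host cells with β-galactosidase reporter T. cruzi; Input: 5,000 host fibroblasts per well; Medium: DMEM, 2% fetal bovine serum; Compound: 50 nL DMSO compound solution per well; Schedule: 3 h host attachment, then at least 90 h co-culture; Detection: luminescent β-galactosidase signal after 60 min lysis.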
Beta apoptosis – blocks beta cell apoptosis; INS-1E cytokine-induced death, ATP luminescence, 48 h; percent of positive-control rescue, neutral wells zero; 0.8% of 300,000 active; AID 435005; protection from apoptosis, % (test concentration not listed);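 active = Every replicate reaches about 75%, or at least half do and their mean reaches it too, limit read from the data; inconclusive = At least half of replicates reach the limit but their mean does not; inactive = Under half of replicates reach the limit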;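 note: higher means more ATP so stronger rescue from cytokine killing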
Mdm2-MdmX conf – confirmation of human Mdm2/MdmX interaction inhibitors. inhibition, % at 8 µM. 55% of 10,000 active. shares compounds with Mdm2-MdmX inh. Mdm2-MdmX binding, luminescent assay; in the data active = inhibition above about 40%
FLuc counter – inhibits full-length luciferase, flagging false Mdm2/MdmX hits; 77% of 6,200 active; SaOS-2 full-length luciferase counterscreen, luminescence; inhibition, % at 8 µM; shares compounds with Mdm2-MdmX inh;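 active = mean inhibition at 8 µM reaching about 37%, which flags the compound as non-specific, limit read from the data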;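 note: p53-null SaOS-2 cells with luciferase driven by a doxycycline-inducible promoter; compound on cells about two nights before reading with doxycycline added after day one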
Large screens that a line does not name were inactive (follow-up assays come after a bar, where shown). Most compounds without a hit are left out; they make up all but 5.7% or so of the library.

CCOC(=O)C(C(C)=O)c1c(Br)c(O)c(O)c2c(C(=O)c3ccc(C)cc3)coc12 (stereo not drawn)	Mdm2-MdmX inh 64.1, CSC inhib 102.6, Beta apoptosis 95.4 | Mdm2-MdmX conf 60.3 | FLuc counter 47.5
CC1(C)CC(NC(=O)C2CCC(=O)N(C3CC3)C2)CC(C)(C)C1 (stereo not drawn)	none
O=c1/c(=C\c2ccc(O)cc2)sc2n1C(c1ccccc1)C(c1ccccc1)=NN=2 (stereo not drawn)	Mdm2-MdmX inh 79.0 | Mdm2-MdmX conf 42.9 | FLuc counter 50.7
CCc1cc2c(NCCN3CCCCC3)ncnc2s1	Calb FLC inconclusive
COC(=O)c1cn(C(=O)OC)c2ccccc12	none
O=C(NCc1cc2ccccc2[nH]1)c1ccccc1F	none
CCOc1cccc(/C=N/Nc2ccc(S(=O)(=O)N(CC)CC)cn2)c1O	Mdm2-MdmX inh 81, SKKanGAS inh 91, CSC inhib 117, Beta apoptosis 117 | Mdm2-MdmX conf 85 | FLuc counter 55
CCOc1ccc(S(=O)(=O)NCc2ccncc2)cc1NC(=O)c1ccccc1F	Mdm2-MdmX inh 67 | Mdm2-MdmX conf inactive
CC(=O)Nc1ccc(NC(=O)CSc2nnnn2-c2ccc3c(c2)OCCO3)cc1	Mdm2-MdmX inh 51 | Mdm2-MdmX conf inactive
COc1ccc(/C=C/C(=O)c2ccc([N+](=O)[O-])o2)cc1OC	Mdm2-MdmX inh 96, SKKanGAS inh 67, CSC inhib 78, Beta apoptosis 112 | Mdm2-MdmX conf 93 | FLuc counter 57
Nc1nc(N)c2ncc(C(=O)CCc3ccccc3)nc2n1	none (no result: Beta apoptosis)
Cc1ccc(Cn2ccsc2=NC(=O)CCl)cc1	Mdm2-MdmX inh 98.8 (no result: T cruzi repl) | Mdm2-MdmX conf 99.3 | FLuc counter 59.0
COc1cc(NC(=O)c2c(F)c(F)c(OC)c(F)c2F)ccc1NC(=O)c1cccs1	none
O=C(O)C(c1ccccc1)N1C(=O)/C(=C/c2cccs2)SC1=S (stereo not drawn)	none
CCc1cc(C(=O)N2CCc3c([nH]c4ccccc34)C2c2ccc(OC)cc2F)no1 (stereo not drawn)	Mdm2-MdmX inh 83 | Mdm2-MdmX conf 85 | FLuc counter inactive
Cc1ccc(C(=O)Nc2nc3ccccc3n2CCN2CCCC2)cc1	none
CCOc1ccc(NC(=O)C(=O)NCCN2CCN(C(=O)c3ccc(C)cc3)CC2)cc1	none (no result: Beta apoptosis)
COc1cccc(C(=O)N/N=C(/CCC(=O)O)c2ccccc2)c1	none
Cc1cccc(CCNC(=O)C2CCC(=O)N(Cc3ccccc3F)C2)n1 (stereo not drawn)	none
Cc1cccc(C)c1NS(=O)(=O)c1ccc(NC(=O)c2ccc(Cl)c([N+](=O)[O-])c2)cc1	Mdm2-MdmX inh 98.5, CSC inhib 103.1 | Mdm2-MdmX conf 68.7 | FLuc counter 58.7
CCOC(=O)C1=C(C)NC(=S)NC1c1cc(C)sc1C (stereo not drawn)	none (no result: CSC inhib)
COc1ccc2c(c1)O[C@H](c1ccc3c(c1)OCO3)[C@@H](OC(=O)Nc1cc(OC)c(OC)c(OC)c1)C2=O	Mdm2-MdmX inh 61 (no result: Beta apoptosis) | Mdm2-MdmX conf 62 | FLuc counter 67
O=C1C=C(c2ccc3cc[nH]c3c2)C[C@@H](c2ccc3c(c2)OCO3)C1	Mdm2-MdmX inh 57 (no result: SKKanGAS inh, Calb FLC, T cruzi repl) | Mdm2-MdmX conf 57 | FLuc counter 53
CCOC(=O)C1CCCN(C(c2ccccn2)c2c(C)[nH]c3ccccc23)C1 (stereo not drawn)	Mdm2-MdmX inh 53 | Mdm2-MdmX conf inactive
COc1cccc(NC(=O)CN2CCN(C(=O)c3ccco3)CC2)c1	none
Cn1cccc1/C=N/NC(=O)c1sc2cc(Cl)ccc2c1Cl	Mdm2-MdmX inh 73 | Mdm2-MdmX conf inactive | FLuc counter 48
Cn1cc(/C=N/n2cnc3scc(-c4ccc(Cl)cc4)c3c2=O)c2ccccc21	Mdm2-MdmX inh 73 | Mdm2-MdmX conf 63 | FLuc counter 63
CCN(CC)CCOC(=O)c1ccc(N/C=C(/C#N)c2nc(-c3cccc(OC)c3)cs2)cc1	Mdm2-MdmX inh 61.1 | Mdm2-MdmX conf inactive
COc1cc(NC(=O)C(C)N2CCN(C(=O)C3CC3)CC2)cc(OC)c1 (stereo not drawn)	none (no result: SKKanGAS inh, Calb FLC, T cruzi repl)
Cn1c(=O)c2c(ncn2CC(=O)N2CCN(S(=O)(=O)c3ccccc3)CC2)n(C)c1=O	none
CCN1CCc2c(sc(NC(=O)c3ccc(S(=O)(=O)N4CCOCC4)cc3)c2C(=O)OC)C1	Mdm2-MdmX inh 64 | Mdm2-MdmX conf inactive
COC(=O)C1=C(C)N(Cc2ccccc2)C(=NCCc2c[nH]c3ccccc23)N[C@H]1c1cccc(F)c1	Mdm2-MdmX inh 98.4, CSC inhib 122.9 (no result: SKKanGAS inh, Calb FLC, T cruzi repl) | Mdm2-MdmX conf 50.6 | FLuc counter 55.6
CCN1CCN(c2ccc(S(=O)(=O)N3CCCCC3)cc2NC(=O)c2ccc([N+](=O)[O-])s2)CC1	Mdm2-MdmX inh 71, T cruzi repl 55, Beta apoptosis 113 | Mdm2-MdmX conf 59 | FLuc counter 82
COc1ccc(CNCCC(c2ccc(F)cc2)c2ccc(OC)cc2)cc1 (stereo not drawn)	Mdm2-MdmX inh 66 | Mdm2-MdmX conf 43 | FLuc counter 82
CCn1cc(CCCC(=O)NCc2cccc(OC)c2)c2ccccc21	none
O=C1CC(c2ccc3c(c2)OCCO3)Oc2ccc([N+](=O)[O-])cc21 (stereo not drawn)	Mdm2-MdmX inh 72.1, CSC inhib 77.4 | Mdm2-MdmX conf 72.5 | FLuc counter 144.5
COc1ccc(NC(=O)Cn2nnc(C(=O)NCc3ccccc3)c2N)cc1Cl	none
NS(=O)(=O)c1ccc(NC(=O)CSc2nc(Nc3ccccc3)nc(N3CCOCC3)n2)cc1	none
COc1ccc(CNC(=O)Cn2ncn3c(cc4ccccc43)c2=O)cc1	Mdm2-MdmX inh 67 | Mdm2-MdmX conf inactive
O=S(=O)(N[C@H](CO)Cc1ccccc1)c1ccc(Br)cc1F	none (no result: SKKanGAS inh, Calb FLC, CSC inhib, T cruzi repl, Beta apoptosis)
O=c1[nH]c(CN2CCN(c3ccccc3)CC2)nc2scc(-c3ccccc3)c12	Mdm2-MdmX inh 71.7 | Mdm2-MdmX conf 73.0 | FLuc counter 54.1
O=C(Nc1ccc(Oc2ncnc3cc(Cl)ccc23)nc1)c1cccs1	Mdm2-MdmX inh 78 | Mdm2-MdmX conf 73 | FLuc counter 102
CCn1c2ccccc2c2cc(NC(=O)COc3ccccc3OC)ccc21	none
OCCN1CCN(C2Cc3cc(Cl)ccc3Sc3ccc(Cl)cc32)CC1 (stereo not drawn) (tested in a mixture with another compound)	Mdm2-MdmX inh 59, Beta apoptosis 101 (no result: CSC inhib) | Mdm2-MdmX conf inactive
O=C(Nc1nc(-c2ccccn2)cs1)c1ccc([N+](=O)[O-])o1	Mdm2-MdmX inh 76.7, Beta apoptosis 90.2 | Mdm2-MdmX conf 68.0 | FLuc counter 37.2
